Measured values from ChEMBL document CHEMBL3272217, “6,11-Dihydro-11-oxodibenz [b,e] oxepinacetic acids with potent antiinflammatory activity” (J Med Chem, 1976).

Experiments:
[1] = Acute toxicity in po dosed rat after 7 days; details: in vivo
Rattus norvegicus [2] = assay: Antiinflammatory activity in po dosed rat assessed as inhibition of carrageenan-induced paw edema; assay type: functional; details: for ED50: Rattus norvegicus, po, read-out: ID50 (the source's name)
Procedure, shortened: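 Carrageenan paw edema (Winter method) in male rats, seven animals per dose. Drug given orally as a suspension in 0.5% CMC at three or more dose levels within 0.1–18 mg/kg.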

Rattus norvegicus [3] = assay: Antiinflammatory activity in rat with acute phase of inflammation assessed as inhibition of adjuvant-carrageenan-induced paw edema at 2 mg/kg, po relative to control; assay type: functional
Procedure, shortened: (§1)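 Adjuvant-carrageenan-induced inflammation in female rats, ten animals per dose. Oral dosing at 1 or 2 mg/kg. Edema inhibition scored separately for the acute and prolonged phases, given as % inhibition (mean ± SE).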

Rattus norvegicus [4] = assay: Antiinflammatory activity in rat with prolonged phase of inflammation assessed as inhibition of adjuvant-carrageenan-induced paw edema at 2 mg/kg, po relative to control; assay type: functional; procedure, shortened: as §1
Rattus norvegicus [5] = assay: Antiinflammatory activity in Wistar albino rat assessed as inhibition of adjuvant-induced arthritis at 0.5 mg/kg, po administered for 14 days prior to adjuvant challenge relative to control; assay type: functional
Procedure, shortened: (§2)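 Adjuvant arthritis in female rats, ten animals per dose. Oral treatment given either prophylactically or therapeutically at the stated doses. Percent inhibition reported as mean ± SE.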

Rattus norvegicus [6] = assay: Antiinflammatory activity in Wistar albino rat assessed as inhibition of adjuvant-induced arthritis at 0.5 mg/kg, po administered for 14 days followed by adjuvant challenge relative to control; assay type: functional; details: 336 h; procedure, shortened: as §2
Mus musculus = assay: Analgesic activity in po dosed mouse assessed as inhibition of acetic acid-induced writhing; assay type: functional
Procedure, shortened: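 Acetic acid writhing test (Koster method) in male mice, ten animals per dose level.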

Rattus norvegicus [7] = assay: Analgesic activity in carrageenan-treated po dosed rat assessed as concentration required to double pain index of control; assay type: functional
Procedure, shortened: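 Randall–Selitto paw-pressure test in male rats after carrageenan injection, seven animals per dose level. Pain index = pain threshold after carrageenan / threshold before carrageenan. AID2.0 is the dose doubling the control group's pain index. It and its 95% fiducial limits come from a least-squares regression line, with limits by Fieller's equation.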

[8] = Toxicity in po dosed rat assessed as induction of gastric lesion; assay type: organism-based, Stomach; details: in vivo, read-out: UD50 (the source's name)
Procedure, shortened: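 Gastric lesions scored by the Jahn and Adrian method in male rats, ten animals per dose level, after oral dosing. UD50 and 95% fiducial limits by the Litchfield–Wilcoxon method.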

Rattus norvegicus [9] = assay: Antiinflammatory activity in rat with acute phase of inflammation assessed as inhibition of adjuvant-carrageenan-induced paw edema at 1 mg/kg, po relative to control; assay type: functional; procedure, shortened: as §1
Rattus norvegicus [10] = assay: Antiinflammatory activity in rat with prolonged phase of inflammation assessed as inhibition of adjuvant-carrageenan-induced paw edema at 1 mg/kg, po relative to control; assay type: functional; procedure, shortened: as §1
Rattus norvegicus [11] = assay: Antiinflammatory activity in Wistar albino rat assessed as inhibition of adjuvant-induced arthritis at 0.25 mg/kg, po administered for 14 days prior to adjuvant challenge relative to control; assay type: functional; procedure, shortened: as §2
Rattus norvegicus [12] = assay: Antiinflammatory activity in Wistar albino rat assessed as inhibition of adjuvant-induced arthritis at 0.25 mg/kg, po administered for 14 days followed by adjuvant challenge relative to control; assay type: functional; details: 336 h; procedure, shortened: as §2
Rattus norvegicus [13] = assay: Potency index, ratio of indomethacin ID50 to compound ID50 for antiinflammatory activity in po dosed rat assessed as inhibition of carrageenan-induced paw edema; assay type: functional
Procedure, shortened: (§3)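 The ratio uses oral carrageenan paw-edema ID50 values from male rats, seven animals per dose, with drugs suspended in 0.5% CMC. Each ID50 comes from a least-squares dose–response regression. The index is reference ID50 divided by test ID50 on a weight basis.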

Rattus norvegicus [14] = assay: Potency index, ratio of phenylbutazone ID50 to compound ID50 for antiinflammatory activity in po dosed rat assessed as inhibition of carrageenan-induced paw edema; assay type: functional; procedure, shortened: as §3
Rattus norvegicus [15] = assay: Potency index, ratio of ketoprofen ID50 to compound ID50 for antiinflammatory activity in po dosed rat assessed as inhibition of carrageenan-induced paw edema; assay type: functional; procedure, shortened: as §3
Rattus norvegicus [16] = assay: Antiinflammatory activity in Wistar albino rat assessed as inhibition of adjuvant-induced arthritis at 30 mg/kg, po administered for 14 days prior to adjuvant challenge relative to control; assay type: functional; procedure, shortened: as §2
Rattus norvegicus [17] = assay: Antiinflammatory activity in Wistar albino rat assessed as inhibition of adjuvant-induced arthritis at 30 mg/kg, po administered for 14 days followed by adjuvant challenge relative to control; assay type: functional; details: 336 h; procedure, shortened: as §2
Rattus norvegicus [18] = assay: Antiinflammatory activity in Wistar albino rat assessed as inhibition of adjuvant-induced arthritis at 2 mg/kg, po administered for 14 days prior to adjuvant challenge relative to control; assay type: functional; procedure, shortened: as §2
Rattus norvegicus [19] = assay: Antiinflammatory activity in Wistar albino rat assessed as inhibition of adjuvant-induced arthritis at 1 mg/kg, po administered for 14 days followed by adjuvant challenge relative to control; assay type: functional; details: 336 h; procedure, shortened: as §2
Rattus norvegicus [20] = assay: Antiinflammatory activity in Wistar albino rat assessed as inhibition of adjuvant-induced arthritis at 10 mg/kg, po administered for 14 days prior to adjuvant challenge relative to control; assay type: functional; procedure, shortened: as §2
Rattus norvegicus [21] = assay: Antiinflammatory activity in Wistar albino rat assessed as inhibition of adjuvant-induced arthritis at 10 mg/kg, po administered for 14 days followed by adjuvant challenge relative to control; assay type: functional; details: 336 h; procedure, shortened: as §2

## COc1ccc2c(c1)c(CC(=O)O)c(C)n2C(=O)c1ccc(Cl)cc1 [INDOMETHACIN]
[1]
  LD50 at 168 h: 18.9 mg/kg
Rattus norvegicus [2]
  ED50: 8.4 mg/kg
Rattus norvegicus [3]
  inhibition in vivo at 2 mg/kg: 48%
Rattus norvegicus [4]
  inhibition in vivo at 2 mg/kg: 85%
Rattus norvegicus [5]
  inhibition in vivo at 0.5 mg/kg: 48%
Rattus norvegicus [6]
  inhibition in vivo at 0.5 mg/kg: 26%
Mus musculus
  ED50: 10 mg/kg
Rattus norvegicus [7]
  AID2.0 (dose doubling pain index): 1.53 mg/kg
[8]
  TD50: 6.6 mg/kg

## O=C(O)Cc1ccc2c(c1)C(=O)c1ccc(Cl)cc1CO2
Rattus norvegicus [2]
  ID30: 3 mg/kg
  ED50: 41.6 mg/kg

## CC(C(=O)[O-])c1ccc2c(c1)C(=O)c1ccccc1CO2.CC(C(=O)[O-])c1ccc2c(c1)C(=O)c1ccccc1CO2.[Ca+2] (configuration not stated)
Rattus norvegicus [2]
  ED50: 3.5 mg/kg

## O=C(O)Cc1cccc2c1C(=O)c1ccccc1CO2
Rattus norvegicus [2]
  ED50: > 18 mg/kg

## Cc1ccc2c(c1)COc1cc(CC(=O)O)ccc1C2=O
Rattus norvegicus [2]
  ED50: 6.6 mg/kg

## CC(C(=O)O)c1ccc2c(c1)OCc1ccccc1C2=O (racemic)
[1]
  LD50 at 168 h: 34.2 mg/kg
Rattus norvegicus [2]
  ID50: 0.76 mg/kg
Rattus norvegicus [9]
  inhibition in vivo at 1 mg/kg: 59%
Rattus norvegicus [10]
  inhibition in vivo at 1 mg/kg: 110%
Rattus norvegicus [11]
  inhibition in vivo at 0.25 mg/kg: 55%
Rattus norvegicus [12]
  inhibition in vivo at 0.25 mg/kg: 30%
Mus musculus
  ED50: 11 mg/kg
Rattus norvegicus [7]
  AID2.0 (dose doubling pain index): 0.18 mg/kg
[8]
  TD50: 11.4 mg/kg

## COc1ccc2c(c1)COc1cc(CC(=O)O)ccc1C2=O
Rattus norvegicus [2]
  ED50: > 9 mg/kg

## O=C(O)Cc1ccc2c(c1)OCc1cc(Cl)ccc1C2=O
Rattus norvegicus [2]
  ED50: 7.6 mg/kg

## CC(C(=O)O)c1ccc2c(c1)OCc1cc(I)ccc1C2=O (configuration not stated)
Rattus norvegicus [2]
  ED50: 4.8 mg/kg

## CC(C(=O)O)c1ccc2c(c1)OCc1cc(Cl)ccc1C2=O (configuration not stated)
[1]
  LD50 at 168 h: 12.1 mg/kg
Rattus norvegicus [2]
  ED50: 1.4 mg/kg
Rattus norvegicus [11]
  inhibition in vivo at 0.25 mg/kg: 50%
Rattus norvegicus [12]
  inhibition in vivo at 0.25 mg/kg: 26%
Mus musculus
  ED50: 36 mg/kg
Rattus norvegicus [7]
  AID2.0 (dose doubling pain index): 0.28 mg/kg
[8]
  TD50: 32.3 mg/kg

## O=C(O)Cc1ccc2c(c1)OCc1ccccc1C2=O [OXEPINAC]
[1]
  LD50 at 168 h: 110 mg/kg
Rattus norvegicus [2]
  ED50: 3.7 mg/kg
Rattus norvegicus [3]
  inhibition in vivo at 2 mg/kg: 45%
Rattus norvegicus [4]
  inhibition in vivo at 2 mg/kg: 89%
Rattus norvegicus [5]
  inhibition in vivo at 0.5 mg/kg: 55%
Rattus norvegicus [6]
  inhibition in vivo at 0.5 mg/kg: 31%
Mus musculus
  ED50: 58 mg/kg
Rattus norvegicus [7]
  AID2.0 (dose doubling pain index): 0.44 mg/kg
[8]
  TD50: 79.9 mg/kg

## CC(C(=O)O)c1ccc2c(c1)C(=O)c1ccccc1CO2 (racemic)
Rattus norvegicus [2]
  ID50: 2.6 mg/kg
Rattus norvegicus [3]
  inhibition in vivo at 2 mg/kg: 57%
Rattus norvegicus [4]
  inhibition in vivo at 2 mg/kg: 82%
Rattus norvegicus [11]
  inhibition in vivo at 0.25 mg/kg: 36%
Rattus norvegicus [12]
  inhibition in vivo at 0.25 mg/kg: 12%
Mus musculus
  ED50: 14 mg/kg
Rattus norvegicus [7]
  AID2.0 (dose doubling pain index): 0.4 mg/kg
[8]
  TD50: 14.1 mg/kg

## O=C(O)Cc1ccc2c(c1)C(=O)c1cc(Cl)ccc1CO2
Rattus norvegicus [2]
  ID30: > 18 mg/kg
  ED50: > 18 mg/kg

## O=C(O)Cc1cc2c(c([N+](=O)[O-])c1)OCc1ccccc1C2=O
Rattus norvegicus [2]
  ED50: > 18 mg/kg

## CCOC(=O)Cc1ccc2c(c1)C(=O)c1ccccc1CO2
Rattus norvegicus [2]
  ED50: 17.8 mg/kg

## CC(C(=O)O)c1ccc2c(c1)C(=O)c1ccccc1CO2 (stereo in doubt; 10)
Rattus norvegicus [2]
  ID50: 1.3 mg/kg

## O=C(O)Cc1ccc2c(c1)OCc1cc(C(F)(F)F)ccc1C2=O
Rattus norvegicus [2]
  ED50: > 9 mg/kg

## CC(C(=O)O)c1ccc2c(c1)C(=O)c1ccc(Cl)cc1CO2 (configuration not stated)
Rattus norvegicus [2]
  ED50: 7.6 mg/kg

## CC(C(=O)O)c1ccc2c(c1)OCc1ccccc1C2=O (stereo in doubt; 23)
Rattus norvegicus [2]
  ED50: 0.43 mg/kg
Rattus norvegicus [13]
  Ratio: 15.4
Rattus norvegicus [14]
  Ratio: 165.4
Rattus norvegicus [15]
  Ratio: 32.3

## O=C(O)Cc1ccc2c(c1)OCc1cc(I)ccc1C2=O
Rattus norvegicus [2]
  ED50: 6.7 mg/kg

## CC(C(=O)O)c1ccc2c(c1)OCc1ccccc1C2=O (stereo in doubt; 24)
Rattus norvegicus [2]
  ID50: 0.67 mg/kg

## CCCCC1C(=O)N(c2ccccc2)N(c2ccccc2)C1=O [PHENYLBUTAZONE]
Rattus norvegicus [2]
  ED50: 77.7 mg/kg
Rattus norvegicus [16]
  inhibition in vivo at 30 mg/kg: 71%
Rattus norvegicus [17]
  inhibition in vivo at 30 mg/kg: 58%
Mus musculus
  ED50: > 400 mg/kg
Rattus norvegicus [7]
  AID2.0 (dose doubling pain index): 17.22 mg/kg
[8]
  TD50: 96 mg/kg

## CC(C(=O)O)c1ccc2c(c1)OCc1cc(C(F)(F)F)ccc1C2=O (configuration not stated)
Rattus norvegicus [2]
  ED50: > 9 mg/kg

## CC(C(=O)O)c1cccc(C(=O)c2ccccc2)c1 (configuration not stated) [KETOPROFEN]
Rattus norvegicus [2]
  ED50: 12.5 mg/kg
Rattus norvegicus [18]
  inhibition in vivo at 2 mg/kg: 84%
Rattus norvegicus [19]
  inhibition in vivo at 1 mg/kg: 42%
Mus musculus
  ED50: 71 mg/kg
Rattus norvegicus [7]
  AID2.0 (dose doubling pain index): 1.61 mg/kg
[8]
  TD50: 6.8 mg/kg

## COc1ccc2c(c1)COc1ccc(CC(=O)O)cc1C2=O
Rattus norvegicus [2]
  ED50: > 18 mg/kg

## CC(C(=O)O)c1ccc2c(c1)OCc1ccc(Cl)cc1C2=O (configuration not stated)
Rattus norvegicus [2]
  ED50: 11.9 mg/kg

## CC(C(=O)O)c1ccc2c(c1)C(=O)c1ccccc1CO2 (stereo in doubt; 11)
Rattus norvegicus [2]
  ID50: 7.5 mg/kg

## O=C(O)Cc1ccc2c(c1)C(=O)c1ccccc1CO2 [ISOXEPAC]
[1]
  LD50 at 168 h: 199 mg/kg
Rattus norvegicus [2]
  ED50: 14.3 mg/kg
Rattus norvegicus [3]
  inhibition in vivo at 2 mg/kg: 28%
Rattus norvegicus [4]
  inhibition in vivo at 2 mg/kg: 55%
Rattus norvegicus [20]
  inhibition in vivo at 10 mg/kg: 77%
Rattus norvegicus [21]
  inhibition in vivo at 10 mg/kg: 56%
Mus musculus
  ED50: 95 mg/kg
Rattus norvegicus [7]
  AID2.0 (dose doubling pain index): 3.18 mg/kg
[8]
  TD50: 63 mg/kg

## O=C(O)Cc1ccc2c(c1)OCc1cc(F)ccc1C2=O
Rattus norvegicus [2]
  ED50: > 9 mg/kg

## COC(=O)Cc1ccc2c(c1)C(=O)c1ccccc1CO2
Rattus norvegicus [2]
  ED50: 15.2 mg/kg

## CC(C(=O)O)c1ccc2c(c1)OCc1cc(F)ccc1C2=O (configuration not stated)
Rattus norvegicus [2]
  ED50: 4 mg/kg

## CCOC(=O)Cc1ccc2c(c1)OCc1ccccc1C2=O
Rattus norvegicus [2]
  ED50: 8.6 mg/kg
